The record followed here is PubChem BioAssay.

A short description of experiment [1]: Her2 expression decrease, cell viability multiplex – SKBR3 breast tumor cells, AlphaScreen, ATP viability, primary screen (AID 461;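 active = Her2 level under about 52% in both replicate screens, with viability over 70% of control, limit read from the data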;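 as to Her2 level: lower value means less Her2 protein in the cells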;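 as to viability: percent of carrier control wells set as 100% viability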). The note with it: SKBR3 Her2 protein level, 18-24 h, measured here: SKBR3 viability, ATP luminescence, at 10 µM. On the technique in general: In Alpha technology, singlet oxygen from a donor bead excites a nearby acceptor bead.
The target of experiment [2] is Receptor tyrosine-protein kinase erbB-2 (Homo sapiens) (UniProt P04626). The description is as above. The note with it: 18-24 h, at 10 µM, stronger effect = lower value.
Chain of Receptor tyrosine-protein kinase erbB-2 (Homo sapiens) (P04626 whole entry, looked up): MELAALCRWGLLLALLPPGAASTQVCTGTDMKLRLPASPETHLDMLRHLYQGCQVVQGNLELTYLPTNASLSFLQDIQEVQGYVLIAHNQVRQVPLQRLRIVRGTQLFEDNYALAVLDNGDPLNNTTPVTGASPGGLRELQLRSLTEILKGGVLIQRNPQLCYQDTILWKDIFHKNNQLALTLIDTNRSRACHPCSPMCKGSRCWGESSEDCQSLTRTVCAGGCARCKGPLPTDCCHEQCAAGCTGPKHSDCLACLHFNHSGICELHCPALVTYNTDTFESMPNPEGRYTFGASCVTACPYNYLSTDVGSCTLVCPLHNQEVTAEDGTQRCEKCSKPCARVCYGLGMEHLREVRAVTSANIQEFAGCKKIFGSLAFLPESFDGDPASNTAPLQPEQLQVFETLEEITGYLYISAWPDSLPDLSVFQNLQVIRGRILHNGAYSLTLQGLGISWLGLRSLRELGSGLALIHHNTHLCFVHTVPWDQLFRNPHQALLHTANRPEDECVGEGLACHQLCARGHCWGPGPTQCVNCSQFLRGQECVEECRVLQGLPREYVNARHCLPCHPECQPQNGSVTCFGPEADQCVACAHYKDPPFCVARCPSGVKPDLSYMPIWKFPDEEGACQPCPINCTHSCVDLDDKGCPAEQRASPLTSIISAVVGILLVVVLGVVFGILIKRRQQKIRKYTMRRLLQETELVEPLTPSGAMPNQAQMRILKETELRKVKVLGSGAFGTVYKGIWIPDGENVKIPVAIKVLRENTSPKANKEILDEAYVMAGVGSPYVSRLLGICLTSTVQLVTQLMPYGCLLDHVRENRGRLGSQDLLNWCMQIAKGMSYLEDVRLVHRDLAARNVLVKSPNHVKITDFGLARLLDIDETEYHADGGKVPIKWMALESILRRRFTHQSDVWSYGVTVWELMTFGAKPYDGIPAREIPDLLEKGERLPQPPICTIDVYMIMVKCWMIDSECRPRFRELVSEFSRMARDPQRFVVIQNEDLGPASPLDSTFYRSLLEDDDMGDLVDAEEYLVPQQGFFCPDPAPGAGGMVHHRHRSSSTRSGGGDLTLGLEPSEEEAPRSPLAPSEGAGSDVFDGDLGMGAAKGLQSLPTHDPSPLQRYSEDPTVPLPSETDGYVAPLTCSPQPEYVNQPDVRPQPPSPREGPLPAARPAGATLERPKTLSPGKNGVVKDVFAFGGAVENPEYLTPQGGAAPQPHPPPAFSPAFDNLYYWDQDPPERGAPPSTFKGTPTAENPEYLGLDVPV
Experiment [3] is described as follows: reduced viability of SK-BR-3 breast cancer cells – cell-based, 24 h, human, pilot screen (AID 572).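 Also: compound exposure lasted between 18 and 24 h rather than exactly 24 h; 100% = carrier-treated control wells.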 The settings on record: SK-BR-3 viability, CellTiter-Glo luminescence, at 10 µM, stronger effect = lower value. In general terms: ATP-based viability assays read luminescence as a measure of living cells.
Experiment [4] in a line: HUVEC growth inhibition – cell-based, human, primary screen (AID 575;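 active = viability at or below 30% in both replicate assays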;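 also: 100% = median of untreated cell wells with 0.1% DMSO on each plate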). The settings on record: HUVEC proliferation, CellTiter-Glo luminescence, 72 h; at 10 µM; stronger effect = lower value. The method, boiled down: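 Assay system: Primary human umbilical vein endothelial cells | Quantity: 1250 cells per well | Medium: Supplemented EBM, 2% fetal bovine serum | Detection: CellTiter-Glo luminescence measuring cellular ATP | Read-out: % viability vs DMSO wells | Plate: Collagen-coated 384-well format | Times: 72 h exposure, 37 °C, 5% CO2, 30 min RT equilibration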

The nature of experiment [5]: H69AR cell proliferation blockers – human, duplicate replicates, primary screen (AID 580;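 active = viability at or under a set limit in both replicates, limit being median viability minus 3 SD, cut at about 48% in these data, passing the limit was not always enough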;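 also: 100% = mean luminescence of untreated wells and 0% = no signal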). The note with it: H69AR lung tumor cells viability, ATP luminescence, 72 h; at 10 µM; stronger effect = lower value.
Experiment [6] in a line: MRP1 drug-resistance reversers in H69AR cells – cell-based, doxorubicin co-treatment, pilot screen (AID 601;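 active = viability loss from added drug above about 55%, and viability with drug at most 40%, in both replicates, limit read from the data, passing the limit was not always enough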). The settings on record: CellTiter-Glo, 72 h, at 10 µM; for differential viability (reversal): stronger effect = higher value.
Experiment [7] in a line: yeast transport mutant growth inhibition pilot in 384-well plates, post-Golgi transport modulator project (AID 636; in the data active = inhibition above about 31%). The note with it: absorbance 615 nm, about 18 h, stronger effect = higher value.
A short description of experiment [8]: growth suppression of yeast trafficking mutant, preliminary HTS, modulators of trafficking downstream of Golgi apparatus project, 1536-format plate, OD 615 nm (AID 637; in the data active = inhibition above about 30%). The settings on record: yeast transport mutant growth, absorbance 615 nm, 18 h; stronger effect = higher value.
[9] abbreviates: H69AR cells + 2 uM doxorubicin, measured here: viability with 2 uM doxorubicin, stronger effect = lower value.
Where [10] appears, read: H69AR cells, compound alone cytotoxicity.

The structures appear in SMILES notation. Activity calls are given as the source filed them.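 The calls were made as follows, unless noted: active = viability at or below 10% of carrier control in both of two separate runs; inconclusive = viability at or below 10% in only one of the two runs; inactive = the rest.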

For orientation: viability means a read-out of living cells in per cent, often relative to untreated cells. The inhibition is the change of the read-out against control, counted positive when it falls. Take `O=S(=O)(NCc1cccnc1)c1cccc2nsnc12`: the viability in experiment [1] is 98%; in experiment [3] it was 98% (inactive); in experiment [4], 89.6% (inactive); in experiment [5] it was 92.3% (inactive); in experiment [6] (setting [9]), 85.8%; in experiment [6] (setting [10]) it was 92.3%. In experiment [2], the Her2 level is 83.5% (inactive). Also, in experiment [6] (H69AR cells + 2 uM doxorubicin), the differential viability (reversal) is 6.5% (inactive). In addition, the inhibition in experiment [7] was -7.07% (inactive); in experiment [8], 6.56% (inactive).

Turning to `COc1cccc(-c2cc(C(=O)Nc3cc(OC)c(OC)c(OC)c3)no2)c1`, the viability was 106% in experiment [1]; 106% (inactive) in experiment [3]; 57.5% (inactive) in experiment [4]; 16.6% (active) in experiment [5]; 88.6% in experiment [6] (setting [9]); 16.6% in experiment [6] (setting [10]). Moreover, the Her2 level in experiment [2] was 99.5% (inactive). The differential viability (reversal) in experiment [6] (H69AR cells + 2 uM doxorubicin) was -72% (inactive). The inhibition in experiment [7] was -4.59% (inactive); in experiment [8] it was -3.11% (inactive).

For the compound `CCOC(=O)N1CCN(S(=O)(=O)c2cc(Cl)c(OC)cc2Cl)CC1`, the viability in experiment [1] is 85%; in experiment [3], 85% (inactive); in experiment [4], 108% (inactive); in experiment [5], 91.1% (inactive); in experiment [6] (setting [9]), 91.3%; in experiment [6] (setting [10]), 91.1%. In addition, the Her2 level in experiment [2] is 102% (inactive). In experiment [6] (H69AR cells + 2 uM doxorubicin), the differential viability (reversal) is -0.21% (inactive). Besides, the inhibition in experiment [7] was -2.24% (inactive); in experiment [8] it was -4.92% (inactive).

Turning to `O=S1(=O)CCC(NS(=O)(=O)/C=C/c2ccccc2)C1` (stereo not given), the viability in experiment [1] is 110%; in experiment [3], 110% (inactive); in experiment [4], 93.4% (inactive); in experiment [5], 99.2% (inactive); in experiment [6] (setting [9]) it was 90.1%; in experiment [6] (setting [10]) it was 99.2%. The Her2 level in experiment [2] was 104% (inactive). Besides, the differential viability (reversal) in experiment [6] (H69AR cells + 2 uM doxorubicin) is 9.1% (inactive). The inhibition in experiment [7] is -6.22% (inactive); in experiment [8], -3.11% (inactive).

In the case of `CCOC(=O)N1CCN(c2c(N3CCN(c4ccccn4)CC3)c(=O)c2=O)CC1`, the viability in experiment [1] was 104%; in experiment [3], 104% (inactive); in experiment [4] it was 95.4% (inactive); in experiment [5] it was 92.5% (inactive); in experiment [6] (setting [9]), 82.6%; in experiment [6] (setting [10]), 92.5%. The Her2 level in experiment [2] is 103% (inactive). Also, the differential viability (reversal) in experiment [6] (H69AR cells + 2 uM doxorubicin) is 9.85% (inactive). The inhibition is -2.67% (inactive) in experiment [7] and -2.79% (inactive) in experiment [8].

For the compound `Cc1[nH]n2c(=O)cc(Cc3ccccc3)nc2c1C#N`, the viability in experiment [1] is 97.5%; in experiment [3], 97.5% (inactive); in experiment [4] it was 97.1% (inactive); in experiment [5] it was 81.5% (inactive); in experiment [6] (setting [9]), 91.6%; in experiment [6] (setting [10]) it was 81.5%. The Her2 level in experiment [2] is 80% (inactive). Also, the differential viability (reversal) in experiment [6] (H69AR cells + 2 uM doxorubicin) was -10.1% (inactive). Also, the inhibition in experiment [7] is -2.89% (inactive); in experiment [8], -1.45% (inactive).

Consider `CCOc1cc(S(=O)(=O)N2CCC(Cc3ccccc3)CC2)c(OCC)cc1-n1cnnn1`, for which the viability in experiment [1] is 77.5%; in experiment [3] it was 77.5% (inactive); in experiment [4], 90.7% (inactive); in experiment [5], 99.7% (inactive); in experiment [6] (setting [9]) it was 67.2%; in experiment [6] (setting [10]), 99.7%. For the same compound, the Her2 level in experiment [2] is 102% (inactive). For the same compound, the differential viability (reversal) in experiment [6] (H69AR cells + 2 uM doxorubicin) was 32.5% (inactive). Besides, the inhibition in experiment [7] was 5.95% (inactive); in experiment [8] it was -1.59% (inactive).

For `COc1ccccc1C(=O)n1nc(-c2ccccc2)nc1N`, the viability is 91% in experiment [1]; 91% (inactive) in experiment [3]; 110% (inactive) in experiment [4]; 87.9% (inactive) in experiment [5]; 90.5% in experiment [6] (setting [9]); 87.9% in experiment [6] (setting [10]). In addition, in experiment [2], the Her2 level was 90% (inactive). Besides, in experiment [6] (H69AR cells + 2 uM doxorubicin), the differential viability (reversal) was -2.62% (inactive). Further, the values for the inhibition in experiment [7] and in experiment [8] were -3.29% (inactive) and 3.77% (inactive), respectively.

Turning to `Cn1c2c(c(=O)n(C)c1=O)CN(CCCN1CCOCC1)CN2`, the viability in experiment [1] is 100%; in experiment [3] it was 100% (inactive); in experiment [4] it was 106% (inactive); in experiment [5], 108% (inactive); in experiment [6] (setting [9]) it was 101%; in experiment [6] (setting [10]), 108%. For the same compound, the Her2 level in experiment [2] is 86.5% (inactive). Moreover, the differential viability (reversal) in experiment [6] (H69AR cells + 2 uM doxorubicin) was 7.39% (inactive). The inhibition is -5.26% (inactive) in experiment [7] and -5.27% (inactive) in experiment [8].

`CCCCn1nc(C(=O)N2CCc3ccccc32)c2ccccc2c1=O`: the viability in experiment [1] is 81.5%; in experiment [3], 81.5% (inactive); in experiment [4] it was 91.8% (inactive); in experiment [5] it was 93.9% (inactive); in experiment [6] (setting [9]), 105%; in experiment [6] (setting [10]), 93.9%. In addition, in experiment [2], the Her2 level was 110% (inactive). For the same compound, the differential viability (reversal) in experiment [6] (H69AR cells + 2 uM doxorubicin) was -11.2% (inactive). The inhibition in experiment [7] was -0.4% (inactive); in experiment [8], -10.6% (inactive).

For `CCc1ccccc1N=C1SCC(=O)N1C`, the viability in experiment [1] was 96.5%; in experiment [3] it was 96.5% (inactive); in experiment [4], 87.9% (inactive); in experiment [5] it was 97% (inactive); in experiment [6] (setting [9]), 86.8%; in experiment [6] (setting [10]), 97%. Also, the Her2 level in experiment [2] was 102% (inactive). In addition, the differential viability (reversal) in experiment [6] (H69AR cells + 2 uM doxorubicin) is 10.1% (inactive). In addition, the inhibition in experiment [7] was -6.67% (inactive); in experiment [8], -4.26% (inactive).

For `O=C(Nc1ccc(N2CCOCC2)cc1)c1cc2ccccc2o1`, the viability in experiment [1] was 99.5%; in experiment [3] it was 99.5% (inactive); in experiment [4] it was 109% (inactive); in experiment [5], 85.7% (inactive); in experiment [6] (setting [9]), 82.6%; in experiment [6] (setting [10]) it was 85.7%. Further, the Her2 level in experiment [2] was 117% (inactive). In addition, the differential viability (reversal) in experiment [6] (H69AR cells + 2 uM doxorubicin) was 3.15% (inactive). The inhibition in experiment [7] was -0.26% (inactive); in experiment [8] it was -10.8% (inactive).

Take `CCOC(=O)c1sc2ncn(/N=C/N(C)C)c(=O)c2c1C`: the viability in experiment [1] was 98%; in experiment [3], 98% (inactive); in experiment [4], 114% (inactive); in experiment [5], 100% (inactive); in experiment [6] (setting [9]), 94.1%; in experiment [6] (setting [10]) it was 100%. Further, in experiment [2], the Her2 level is 97.5% (inactive). Further, the differential viability (reversal) in experiment [6] (H69AR cells + 2 uM doxorubicin) is 5.85% (inactive). In addition, the inhibition is -6.13% (inactive) in experiment [7] and 4.68% (inactive) in experiment [8].

Consider `COc1ccc2c(CC(=O)Nc3ccc(OC)c(NS(=O)(=O)c4ccc(F)cc4)c3)coc2c1`, for which the viability in experiment [1] was 88%; in experiment [3], 88% (inactive); in experiment [4] it was 70.2% (inactive); in experiment [5], 86.3% (inactive); in experiment [6] (setting [9]), 88.1%; in experiment [6] (setting [10]), 86.3%. Moreover, the Her2 level in experiment [2] was 85% (inactive). Besides, the differential viability (reversal) in experiment [6] (H69AR cells + 2 uM doxorubicin) was -1.86% (inactive). Moreover, the inhibition in experiment [7] was -2.18% (inactive); in experiment [8], -0.33% (inactive).

In the case of `Cn1c(SCc2nc3ccccc3c(=O)[nH]2)nnc1-c1ccco1`, the viability in experiment [1] is 99.5%; in experiment [3], 99.5% (inactive); in experiment [4] it was 97.5% (inactive); in experiment [5] it was 96% (inactive); in experiment [6] (setting [9]), 90.4%; in experiment [6] (setting [10]), 96%. Moreover, the Her2 level in experiment [2] was 81% (inactive). Also, the differential viability (reversal) in experiment [6] (H69AR cells + 2 uM doxorubicin) was 5.6% (inactive). Further, the inhibition in experiment [7] is -7.84% (inactive); in experiment [8], 6.89% (inactive).
